Experimental data: PubChem BioAssay
Records with an inconclusive call do not appear.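 How the source made its calls, unless noted: active means viability increase at or above a cutoff of the median across tested compounds plus 3 SD (cut at about 8.5% in these data, passing the limit was not always enough); inconclusive means some gains above the cutoff, reason not given; inactive means the rest.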

Key:
[1] = OD615 S. cerevisiae growth inhibition, permissive medium, pilot counter-assay, permissive growth control for S. cerevisiae lifespan shortening project (AID 705;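 active means growth inhibition above 25% in both replicates, a cutoff set 3 SD above the mean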); details: OD615, 24 h, at 10 µM, active compounds read high
Method in brief: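 Test system: Saccharomyces cerevisiae strain carrying genetically modified DeaD replicative-lifespan system; buffer or medium: SC raffinose/galactose permissive medium; dosing: one dose 10 µM, DMSO 0.25% final; times: 24 h exposure, 30 °C; measured by: OD at 615 nm; read-out basis: growth inhibition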

[2] = Restrictive medium S. cerevisiae growth inhibition, OD615, pilot screen of yeast lifespan reduction project, restrictive growth control (AID 706;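 active means growth inhibition above a set limit, 3 SD over mean compound inhibition, in both replicates, cut at about 43% in these data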;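 further: modified DeaD lifespan yeast strain shifted to restrictive glucose medium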); details: OD615, 48 h, at 10 µM, active compounds read high
Method in brief: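 material = engineered S. cerevisiae DeaD strain | buffer or medium = glucose-based CSMM-D restrictive medium | dosing = one concentration, 10 µM final, 0.25% DMSO | schedule = 4 h pre-growth plus 48 h compound exposure, 30 °C | detection = OD615 absorbance reading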

[3] = viability gain of MRP-1-high H69AR cells under doxorubicin, pilot screen, MRP-1 activator project, CellTiter-Glo, duplicate (AID 807); details: H69AR viability with doxorubicin, CellTiter-Glo luminescence; at 10 µM; active compounds read high;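 further: compound pretreatment 18-22 h then 72 h combined with doxorubicin; 0% = doxorubicin alone and 100% = vehicle without doxorubicin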
[4] = growth suppression of beta-catenin knockout HCT116, pilot screen, human colon tumor cells (AID 823;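 active means cell viability at or below a set limit in both duplicate runs, the limit being the all-compound median minus 4 SD, cut at about 23% in these data, passing the limit was not always enough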;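 further: 0% = wells killed by 20 µM Hyamine and 100% = untreated DMSO cell wells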); details: CellTiter-Glo, 60 h, at 10 µM, active compounds read low
[5] = growth suppression of PTEN-deleted HCT116, pilot screen, cell-based, HCT116 clonal line, CellTiter-Glo (AID 824;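 active means viability at or below 27.92% in each of two runs, the all-compound median minus 4 SD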;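 further: 0% = 20 µM Hyamine control and 100% = vehicle cell control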); details: 60 h, at 10 µM, active compounds read low
[6] = inhibitors of the yeast RAM network, pilot screen, dse1pr::URA3 reporter, 5-FOA selection (AID 869;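 active means inhibition over a set limit, the all-compound mean plus 3 SD, in both replicate runs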;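 further: 0% = DMSO wells with no growth and 100% = 10 µM 1-NA-PP1 with full growth; RAM network block rescues cells from 5-FOA so hits raise OD615 growth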); details: S. cerevisiae dse1pr::URA3 5-FOA growth, OD615, 2 d; at 10 µM; active compounds read high; strain carries analog-sensitive mutant Cbk1 kinase
[7] = RAM signaling pathway blockade in yeast – S. cerevisiae, Pdr1DBD-CYC8 efflux-inhibited sensitized strain, primary screen (AID 1298;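 active means RAM network inhibition above 8.4% in each of two replicates, 3 SD over the compound average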;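 further: 0% = DMSO untreated cells without growth and 100% = 10 µM 1-NA-PP1 full growth; higher means more yeast growth rescued from 5-FOA killing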); details: S. cerevisiae cbk1-as DSE1-URA3 strain, 5-FOA growth OD615, 2 d; at 50 µM; active compounds read high

CC(CC1C(C#N)=C(N)OC2=C1C(=O)CCC2)c1ccccc1 (stereo unspecified)
inactive: growth inhibition [1] -23.1% | growth inhibition [2] -13.3% | viability increase [3] -1.89% | viability [4] 98.6% | viability [5] 99.3% | inhibition [6] 0.91% | RAM network inhibition [7] 5.88%

CCN(CC)S(=O)(=O)c1cc(C(=O)Nc2ccc(Cl)cn2)ccc1C
inactive: growth inhibition [1] -5.56% | growth inhibition [2] -11.5% | viability increase [3] 2.78% | viability [4] 52.9% | viability [5] 74.2% | inhibition [6] 1.1% | RAM network inhibition [7] -0.26%

CCc1cccc(NC(=O)CS(=O)Cc2nc(-c3ccc(C)cc3)oc2C)c1 (stereo unspecified)
inactive: growth inhibition [1] 9.24% | growth inhibition [2] 24.4% | viability increase [3] -1.87% | viability [4] 96.1% | viability [5] 87.1% | inhibition [6] 1.46% | RAM network inhibition [7] 3.37%

COc1cccc(C2NC(=O)NC(C)=C2C(=O)OCCSC)c1OC (stereo unspecified)
inactive: growth inhibition [1] -3.21% | growth inhibition [2] -16.4% | viability increase [3] -0.87% | viability [4] 93.7% | viability [5] 90.6% | inhibition [6] 1.07% | RAM network inhibition [7] 2.02%

COC(=O)C1=CN(C)C=C(C(=O)OC)C1c1ccc(Cl)cc1Cl
inactive: growth inhibition [1] -12.4% | growth inhibition [2] -10.4% | viability increase [3] -2.14% | viability [4] 85.1% | viability [5] 78.2% | inhibition [6] 3.2% | RAM network inhibition [7] 8.48%

CCn1c2ccccc2c2nnc(SCN3C(=O)c4ccccc4C3=O)nc21
inactive: growth inhibition [1] -12.1% | growth inhibition [2] -1.02% | viability increase [3] -3.94% | viability [4] 98.5% | viability [5] 100% | inhibition [6] 2.71% | RAM network inhibition [7] 5.66%

Cc1cc(NC(=O)CSc2cn(CCNC(=O)c3ccccc3)c3ccccc23)no1
inactive: growth inhibition [1] -3.29% | growth inhibition [2] -0.585% | viability increase [3] -0.97% | viability [4] 88.1% | viability [5] 88.7% | inhibition [6] 3.04% | RAM network inhibition [7] 6.89%

C/C(=C\C(=O)c1ccc(C)cc1)Nc1cccc(O)c1
inactive: growth inhibition [1] 4.13% | growth inhibition [2] -2.96% | viability increase [3] -4.74% | viability [4] 99.2% | viability [5] 92.8% | inhibition [6] 2.13% | RAM network inhibition [7] -0.26%

COc1cc(-c2nc3cnccn3c2Nc2ccccc2)ccc1O
inactive: growth inhibition [1] -7.8% | growth inhibition [2] 0.535% | viability increase [3] -5.59% | viability [4] 47.8% | viability [5] 44.7% | inhibition [6] 2.43% | RAM network inhibition [7] 0.41%

COc1ccc(N2CCN(c3cc(=O)n(Cc4ccc(F)cc4)c(=O)[nH]3)CC2)cc1
inactive: growth inhibition [1] -4.88% | growth inhibition [2] 1.23% | viability increase [3] -2.97% | viability [4] 92.9% | viability [5] 86.3% | inhibition [6] 0.215% | RAM network inhibition [7] 9.17%

Cn1c(C(=O)N2CCC(C(N)=O)CC2)cc2c(=O)n(C)c3ccccc3c21
inactive: growth inhibition [1] -2.25% | growth inhibition [2] 1.93% | viability increase [3] -0.97% | viability [4] 110% | viability [5] 99.3% | inhibition [6] 0.085% | RAM network inhibition [7] 2.21%

O=C(c1ccc2nc(N3CCCCC3)sc2c1)N1CCN(Cc2ccc3c(c2)OCO3)CC1
inactive: growth inhibition [1] 2.12% | growth inhibition [2] 1.62% | viability increase [3] 1.03% | viability [4] 54.2% | viability [5] 60.2% | inhibition [6] 0.76% | RAM network inhibition [7] 1.12%

CCOc1ccc(C(=O)Nc2cc(C)c3c(=O)oc4ccccc4c3n2)cc1
inactive: growth inhibition [1] -0.2% | growth inhibition [2] 9.54% | viability increase [3] -7.84% | viability [4] 65% | viability [5] 40.8% | inhibition [6] 1.54% | RAM network inhibition [7] 1.29%

O=C(CN1C(=O)COc2ccccc21)Nc1ccc(F)cc1
inactive: growth inhibition [1] -5.98% | growth inhibition [2] 6.11% | viability increase [3] -5.59% | viability [4] 106% | viability [5] 91.6% | inhibition [6] 1.26% | RAM network inhibition [7] 0.3%

O=C(O)CC1C(=O)NCCN1CCCc1ccccc1 (stereo unspecified)
inactive: growth inhibition [1] -11.4% | growth inhibition [2] -8.64% | viability increase [3] -0.23% | viability [4] 97.8% | viability [5] 97.9% | inhibition [6] 0.455% | RAM network inhibition [7] -1.48%

CCC(C)NC(=O)CS(=O)Cc1nc(-c2cccc(OC)c2)oc1C (stereo unspecified)
inactive: growth inhibition [1] -12.5% | growth inhibition [2] -1.45% | viability increase [3] -1.45% | viability [4] 98% | viability [5] 94.5% | inhibition [6] 1.23% | RAM network inhibition [7] 4.44%

CSc1nc(C)cc(SCCO)n1
inactive: growth inhibition [1] -3.2% | growth inhibition [2] 8.15% | viability increase [3] -1.79% | viability [4] 105% | viability [5] 102% | inhibition [6] 0.695% | RAM network inhibition [7] 0.46%

CC(=O)Nc1ccc(NC(=O)c2ccco2)cc1
inactive: growth inhibition [1] -9.41% | growth inhibition [2] -14.5% | viability increase [3] -2.09% | viability [4] 94.1% | viability [5] 96.8% | inhibition [6] -0.19% | RAM network inhibition [7] 2.4%

COc1ccc(Cc2nnc(Nc3ccc(C)cc3C)[nH]c2=O)cc1
inactive: growth inhibition [1] -10.4% | growth inhibition [2] -12.6% | viability increase [3] -1.16% | viability [4] 91.2% | viability [5] 94.2% | inhibition [6] 1.08% | RAM network inhibition [7] 7.16%

CCOc1ccc(Br)cc1/C=N/O
inactive: growth inhibition [1] -17.4% | growth inhibition [2] -29.9% | viability increase [3] -1.73% | viability [4] 80.3% | viability [5] 87.1% | inhibition [6] 0.11% | RAM network inhibition [7] -0.16%

Cc1ccc(-c2nc(CS(=O)(=O)CC(=O)N3CCc4ccccc4C3)c(C)o2)cc1
inactive: growth inhibition [1] -3.42% | growth inhibition [2] -1.55% | viability increase [3] -2.25% | viability [4] 67.4% | viability [5] 68.9% | inhibition [6] 0.555% | RAM network inhibition [7] 7.91%

CC(C)NS(=O)(=O)c1ccc2c(c1)oc(=O)n2C
inactive: growth inhibition [1] -2.26% | growth inhibition [2] 2.4% | viability increase [3] -0.75% | viability [4] 106% | viability [5] 98.7% | inhibition [6] -0.14% | RAM network inhibition [7] 0.91%

Cc1ccc2c(c1)NCC(C(=O)NCc1ccccc1)O2 (stereo unspecified)
inactive: growth inhibition [1] -10.4% | growth inhibition [2] 2.51% | viability increase [3] 0.49% | viability [4] 103% | viability [5] 88.6% | inhibition [6] 1.46% | RAM network inhibition [7] 0.25%

O=C(Nc1nccs1)c1ccc(Cl)s1
inactive: growth inhibition [1] -0.705% | growth inhibition [2] 4.79% | viability increase [3] 1.01% | viability [4] 96.3% | viability [5] 94.9% | inhibition [6] -0.025% | RAM network inhibition [7] -1.54%

O=C(Nc1ccc(OC(F)(F)F)cc1)c1cnc2n(c1=O)CCS2
inactive: growth inhibition [1] -14.9% | growth inhibition [2] -1.33% | viability increase [3] 2.36% | viability [4] 89.9% | viability [5] 79.1% | inhibition [6] 3.13% | RAM network inhibition [7] 4.63%

CCOC(=O)NC(Nc1ccc(C)cn1)(C(F)(F)F)C(F)(F)F
inactive: growth inhibition [1] 11.5% | growth inhibition [2] 4.23% | viability increase [3] -1.59% | viability [4] 95.2% | viability [5] 100% | inhibition [6] 0.545% | RAM network inhibition [7] 0.7%

CCCSc1nnc(Cn2c(=O)sc3ccccc32)n1-c1ccccc1
inactive: growth inhibition [1] -9.77% | growth inhibition [2] 3.11% | viability increase [3] 1.4% | viability [4] 92.6% | viability [5] 81.3% | inhibition [6] 3.3% | RAM network inhibition [7] 11%

COc1cc(OC)c(Nc2cc(C)nc3nc(C)nn23)cc1Cl
inactive: growth inhibition [1] 4.72% | growth inhibition [2] -1.03% | viability increase [3] -1.47% | viability [4] 106% | viability [5] 104% | inhibition [6] 3.52% | RAM network inhibition [7] -0.72%

O=C(O)CSCCc1ccccn1
inactive: growth inhibition [1] 4.38% | growth inhibition [2] 11.1% | viability increase [3] -0.02% | viability [4] 98.3% | viability [5] 99.6% | inhibition [6] 1.27% | RAM network inhibition [7] 4.45%

O=c1c2ccccc2nc(SCc2nnc(-c3ccccc3)o2)n1-c1ccccc1
inactive: growth inhibition [1] -13.1% | growth inhibition [2] -8.7% | viability increase [3] -3.18% | viability [4] 75.4% | viability [5] 84.6% | inhibition [6] 1.96% | RAM network inhibition [7] 5.69%

OC1CCN(c2c3c(nc4cc(-c5cccc(F)c5)nn24)CCCC3)CC1
inactive: growth inhibition [1] 2.2% | growth inhibition [2] -11.2% | viability increase [3] -6.47% | viability [4] 73.8% | viability [5] 65% | inhibition [6] 2.02% | RAM network inhibition [7] 9.14%

CCc1nnc(SCc2ccc(OC)c(Br)c2)n1N
inactive: growth inhibition [1] 6.13% | growth inhibition [2] -2.06% | viability increase [3] -0.5% | viability [4] 104% | viability [5] 98.9% | inhibition [6] 0.21% | RAM network inhibition [7] 2.41%

C=CCn1c(NC(C)c2cc(Cl)ccc2O)nc2ccccc21 (stereo unspecified)
inactive: growth inhibition [1] -8.04% | growth inhibition [2] -0.215% | viability increase [3] -0.96% | viability [4] 68.6% | viability [5] 65.1% | inhibition [6] 0.29% | RAM network inhibition [7] -1.03%
